# Data published in PubChem BioAssay.
# Active and inactive are the calls of the source.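 How the source made its calls, unless noted: active means Her2 level under about 52% in both replicate screens, with viability over 70% of control (limit read from the data); inconclusive means Her2 under the limit in one screen only, or viability under 70%; inactive means Her2 level above the set limit.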
# Tests used:
# [1] = Her2 expression decrease, cell viability multiplex – SKBR3 breast tumor cells, AlphaScreen, ATP viability, primary screen (AID 461); conditions: SKBR3 Her2 protein level, 18-24 h, measured here: SKBR3 viability, ATP luminescence, at 10 µM;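 on Her2 level: lower value means less Her2 protein in the cells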;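 on viability: percent of carrier control wells set as 100% viability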
# [2] = molecular target: Receptor tyrosine-protein kinase erbB-2 (Homo sapiens) (UniProt P04626); test: as above; conditions: 18-24 h, at 10 µM, stronger effect = lower value
# Sequence of Receptor tyrosine-protein kinase erbB-2 (Homo sapiens) (P04626 whole entry, looked up): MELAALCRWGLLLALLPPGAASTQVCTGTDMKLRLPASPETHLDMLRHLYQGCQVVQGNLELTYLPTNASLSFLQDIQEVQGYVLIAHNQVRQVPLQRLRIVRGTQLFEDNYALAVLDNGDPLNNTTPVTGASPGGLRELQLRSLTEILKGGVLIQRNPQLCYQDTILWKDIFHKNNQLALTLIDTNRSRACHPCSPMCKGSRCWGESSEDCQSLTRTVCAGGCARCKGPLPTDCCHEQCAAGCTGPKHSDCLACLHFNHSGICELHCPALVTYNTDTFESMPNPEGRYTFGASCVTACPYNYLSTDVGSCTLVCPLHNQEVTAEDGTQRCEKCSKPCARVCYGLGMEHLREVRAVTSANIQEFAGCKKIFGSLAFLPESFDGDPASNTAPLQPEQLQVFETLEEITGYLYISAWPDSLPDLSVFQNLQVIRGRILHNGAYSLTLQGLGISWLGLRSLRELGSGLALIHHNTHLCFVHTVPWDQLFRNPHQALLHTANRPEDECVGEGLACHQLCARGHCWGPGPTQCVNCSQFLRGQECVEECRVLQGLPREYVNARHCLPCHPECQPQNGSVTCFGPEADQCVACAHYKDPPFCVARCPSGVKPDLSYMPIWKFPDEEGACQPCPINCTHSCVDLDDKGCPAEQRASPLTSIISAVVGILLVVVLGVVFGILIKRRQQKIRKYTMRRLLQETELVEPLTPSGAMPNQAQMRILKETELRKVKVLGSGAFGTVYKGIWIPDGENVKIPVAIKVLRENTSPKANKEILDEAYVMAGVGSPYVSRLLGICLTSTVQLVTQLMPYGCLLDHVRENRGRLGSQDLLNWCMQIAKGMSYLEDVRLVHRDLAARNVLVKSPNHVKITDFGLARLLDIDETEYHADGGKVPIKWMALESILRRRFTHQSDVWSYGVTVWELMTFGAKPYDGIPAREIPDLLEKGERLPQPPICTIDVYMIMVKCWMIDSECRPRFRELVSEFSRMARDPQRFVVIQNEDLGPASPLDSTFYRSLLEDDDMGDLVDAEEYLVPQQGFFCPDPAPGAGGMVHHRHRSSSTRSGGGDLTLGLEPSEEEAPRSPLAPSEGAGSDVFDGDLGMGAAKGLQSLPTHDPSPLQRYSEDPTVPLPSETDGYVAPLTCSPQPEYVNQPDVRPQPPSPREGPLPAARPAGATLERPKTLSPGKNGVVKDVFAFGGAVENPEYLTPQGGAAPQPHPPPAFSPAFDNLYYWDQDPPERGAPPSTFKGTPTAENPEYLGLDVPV
# [3] = reduced viability of SK-BR-3 breast cancer cells – cell-based, 24 h, human, pilot screen (AID 572;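 active means viability at or below 10% of carrier control in both of two separate runs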;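 further: compound exposure lasted between 18 and 24 h rather than exactly 24 h; 100% = carrier-treated control wells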); conditions: SK-BR-3 viability, CellTiter-Glo luminescence, at 10 µM, stronger effect = lower value
# [4] = HUVEC growth inhibition – cell-based, human, primary screen (AID 575;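 active means viability at or below 30% in both replicate assays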;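 further: 100% = median of untreated cell wells with 0.1% DMSO on each plate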); conditions: HUVEC proliferation, CellTiter-Glo luminescence, 72 h; at 10 µM; stronger effect = lower value
# Outline: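 Assay system: Primary human umbilical vein endothelial cells | Quantity: 1250 cells per well | Medium: Supplemented EBM, 2% fetal bovine serum | Detection: CellTiter-Glo luminescence measuring cellular ATP | Read-out: % viability vs DMSO wells | Plate: Collagen-coated 384-well format | Times: 72 h exposure, 37 °C, 5% CO2, 30 min RT equilibration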
# [5] = H69AR cell proliferation blockers – human, duplicate replicates, primary screen (AID 580;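 active means viability at or under a set limit in both replicates, limit being median viability minus 3 SD, cut at about 48% in these data, passing the limit was not always enough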;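 further: 100% = mean luminescence of untreated wells and 0% = no signal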); conditions: H69AR lung tumor cells viability, ATP luminescence, 72 h; at 10 µM; stronger effect = lower value
# [6] = MRP1 drug-resistance reversers in H69AR cells – cell-based, doxorubicin co-treatment, pilot screen (AID 601;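 active means viability loss from added drug above about 55%, and viability with drug at most 40%, in both replicates, limit read from the data, passing the limit was not always enough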); conditions: CellTiter-Glo, 72 h, at 10 µM; for differential viability (reversal): stronger effect = higher value
# [7] = yeast transport mutant growth inhibition pilot in 384-well plates, post-Golgi transport modulator project (AID 636; in the data active means inhibition above about 31%); conditions: absorbance 615 nm, about 18 h, stronger effect = higher value
# [8] = growth suppression of yeast trafficking mutant, preliminary HTS, modulators of trafficking downstream of Golgi apparatus project, 1536-format plate, OD 615 nm (AID 637; in the data active means inhibition above about 30%); conditions: yeast transport mutant growth, absorbance 615 nm, 18 h; stronger effect = higher value
# [9] = H69AR cells + 2 uM doxorubicin, measured here: viability with 2 uM doxorubicin, stronger effect = lower value
# [10] = H69AR cells, compound alone cytotoxicity
Compound,viability [1] [%],Her2 level [2],viability [3],viability [4],viability [5],differential viability (reversal) ([6]; H69AR cells + 2 uM doxorubicin),"viability [6, 9] [%]","viability [6, 10] [%]",inhibition [7],inhibition [8]
c1ccc(CN2C3=NCCCN3c3ccccc32)cc1,79,84% (inactive),79% (inactive),82.9% (inactive),91.2% (inactive),8.3% (inactive),83,91.2,-1.43% (inactive),-3.65% (inactive)
N#CC1=C(N)S[C@H](C(=O)C23CC4CC(CC(C4)C2)C3)[C@H]1c1ccncc1,81,79% (inactive),81% (inactive),41% (inactive),93.7% (inactive),47.6% (inactive),46.1,93.7,-2.8% (inactive),4.84% (inactive)
CCc1nnc2sc(-c3cc(-c4ccccc4)nc4ccccc34)nn12,71,65% (inactive),71% (inactive),75.5% (inactive),86.9% (inactive),-0.185% (inactive),87.1,86.9,-1.82% (inactive),1% (inactive)
Cc1nc2ncnn2c(N2CCC(C(=O)NC3CCCC3)CC2)c1Cc1ccccc1,88,95% (inactive),88% (inactive),91.5% (inactive),73.6% (inactive),37.8% (inactive),35.8,73.6,-5.48% (inactive),-4.76% (inactive)
Cc1ccc2nc(NCCCN3CCOCC3)c(C=NCCCN3CCOCC3)c(=O)n2c1,102,84% (inactive),102% (inactive),99.1% (inactive),81.9% (inactive),-4.68% (inactive),86.6,81.9,-0.39% (inactive),-12% (inactive)
COc1cccc(-n2c(C)nc3c(cnn3-c3ccc(C)cc3)c2=O)c1,86,102% (inactive),86% (inactive),79.6% (inactive),90.4% (inactive),-12% (inactive),102,90.4,0.66% (inactive),-10.5% (inactive)
Cc1nc(N)c(C#N)c(-c2cccnc2)c1C,94,83.5% (inactive),94% (inactive),74.3% (inactive),102% (inactive),-13.1% (inactive),115,102,-2.4% (inactive),-2.86% (inactive)
COc1cc(-c2nc(-c3cccc(C(F)(F)F)c3)no2)cc(OC)c1OC,102,99.5% (inactive),102% (inactive),94.4% (inactive),93.4% (inactive),10.7% (inactive),82.6,93.4,-1.87% (inactive),-2.58% (inactive)
CC(NC(=O)COc1ccccc1)C(=O)NC1=NCCS1 (stereo not given),89,124% (inactive),89% (inactive),88.8% (inactive),94.4% (inactive),3.6% (inactive),90.8,94.4,-4.36% (inactive),-11.8% (inactive)
Cc1cccc(NC2SC(=O)N(c3ccccc3)C2=O)c1 (stereo not given),100,81% (inactive),100% (inactive),88.9% (inactive),87.6% (inactive),-10.4% (inactive),97.9,87.6,-3.25% (inactive),-5.5% (inactive)
CCC(Sc1ccc(C(=O)O)cc1)C(=O)O (stereo not given),86.5,96% (inactive),86.5% (inactive),95.2% (inactive),93.9% (inactive),3.74% (inactive),90.2,93.9,-1.97% (inactive),-10% (inactive)
CN(C)CCCN1C(=O)c2oc3ccccc3c(=O)c2C1c1cccs1 (stereo not given),110,93.5% (inactive),110% (inactive),99% (inactive),86.1% (inactive),5.31% (inactive),80.8,86.1,-1.95% (inactive),1.67% (inactive)
CCCCn1c(=O)[nH]c(=O)c2c1nc(-c1ccncc1)n2CCOC,108,116% (inactive),108% (inactive),90.5% (inactive),94.2% (inactive),1.93% (inactive),92.2,94.2,1.43% (inactive),-6.5% (inactive)
COc1ccc(OC(C)C(=O)N2CC(C)OC(C)C2)cc1 (stereo not given),100,102% (inactive),100% (inactive),97.3% (inactive),100% (inactive),-1.02% (inactive),101,100,-5% (inactive),0.16% (inactive)
O=C(CSc1nnc(-c2ccncc2)n1-c1ccc(F)cc1)NC(=O)NCc1ccco1,132,89% (inactive),132% (inactive),89.1% (inactive),86% (inactive),-1.76% (inactive),87.8,86,-7.4% (inactive),-3.97% (inactive)
O=C(/C=N/O)NCc1ccncc1,100,94.5% (inactive),100% (inactive),102% (inactive),108% (inactive),7.88% (inactive),100,108,-1.43% (inactive),-3.81% (inactive)
Cc1ccc(S(=O)(=O)NCC(=O)N(CC(=O)NCc2ccccc2)CC2CCCO2)cc1 (stereo not given),110,91.5% (inactive),110% (inactive),108% (inactive),104% (inactive),17.9% (inactive),86.2,104,-3.65% (inactive),3.49% (inactive)
CC(C)CCN1CC(C(=O)NCc2ccccc2)CC1=O (stereo not given),88.5,87.5% (inactive),88.5% (inactive),88% (inactive),92.6% (inactive),1.32% (inactive),91.2,92.6,1.28% (inactive),-0.83% (inactive)
CCN1CCN(C(=O)c2ccc3c(=O)n(CCC4=CCCCC4)c(=O)[nH]c3c2)CC1,91,114% (inactive),91% (inactive),78.1% (inactive),84.7% (inactive),16.7% (inactive),67.9,84.7,-8.29% (inactive),-0.55% (inactive)
Cc1cccc(NC(=O)c2cc3n(n2)C(C(F)(F)F)CC(c2ccc4c(c2)OCO4)N3)c1 (stereo not given),113,68.5% (inactive),113% (inactive),56.9% (inactive),73.9% (inactive),-6.35% (inactive),80.2,73.9,-0.53% (inactive),1.61% (inactive)
FC(F)(F)c1nnc2sc(-c3cccs3)nn12,102,86.5% (inactive),102% (inactive),93.9% (inactive),113% (inactive),19.7% (inactive),93,113,-7.43% (inactive),4.6% (inactive)
O=C(CSc1ncnc2c1cnn2-c1ccccc1)Nc1ccccc1,96,88% (inactive),96% (inactive),63.1% (inactive),79.7% (inactive),7.43% (inactive),72.2,79.7,-7.95% (inactive),2.22% (inactive)
COc1ccc2nc3oc(C(=O)NC4CCN(Cc5ccccc5)CC4)cc3cc2c1,76.5,89.5% (inactive),76.5% (inactive),57.5% (inactive),82.6% (inactive),1.69% (inactive),80.9,82.6,-2.76% (inactive),-14.8% (inactive)
OCCn1c(-c2ccc3c(c2)OCO3)csc1=Nc1ccccc1,97,71.5% (inactive),97% (inactive),51.4% (inactive),88.7% (inactive),-2.46% (inactive),91.2,88.7,-4.4% (inactive),5.9% (inactive)
CCOC(=O)c1cc2sc(C)cc2n1C(C)C(=O)OCC (stereo not given),97.5,79% (inactive),97.5% (inactive),95.8% (inactive),86.3% (inactive),-6.21% (inactive),92.5,86.3,-3.6% (inactive),1.8% (inactive)
CC(C)CCNC(=O)C(c1cccs1)N(CC1CCCO1)C(=O)Cn1nnc2ccccc21 (stereo not given),116,112% (inactive),116% (inactive),96.2% (inactive),89.8% (inactive),4.32% (inactive),85.5,89.8,-5.71% (inactive),-6.33% (inactive)
Clc1ccccc1OCc1nn2c(-c3ccncc3)nnc2s1,114,75.5% (inactive),114% (inactive),78.6% (inactive),98.2% (inactive),5.55% (inactive),92.7,98.2,-5.95% (inactive),2.67% (inactive)
Cc1nc(NS(=O)(=O)c2ccccc2)sc1NC(=O)OC(C)C,97,106% (inactive),97% (inactive),90.3% (inactive),99.9% (inactive),1.17% (inactive),98.7,99.9,-3.29% (inactive),-12.5% (inactive)
